Bioassay records from PubChem BioAssay.
EBV gp42 block: blocks Epstein-Barr virus glycoprotein 42 binding. Q1HVG2. Fluorescence polarization binding assay, mP read-out. inhibition, % (tested at 21.74 µM). 0.42% of 220,000 active; in the data active = inhibition above about 50%
GRK2 aptamer HTS: inhibitors of human GRK2 displacing RNA aptamer. inhibition of aptamer binding, % at 10 µM. 0.59% of 330,000 active. bead flow cytometry, FAM-aptamer displacement from GRK2;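 active = inhibition of aptamer binding above 40%, roughly 3 SD of noise, on plates passing a quality check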;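 note: median bead fluorescence of bound FAM aptamer so fluorescent compounds give negative values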
LANA DNA inh: blocks KSHV LANA C-terminal domain binding to DNA. MBP-C-LANA/FAM-LBS DNA binding, fluorescence polarization. inhibition, % at 9 µM. 0.078% of 340,000 active. AID 504423;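 active = highest replicate inhibition at or above 60% at 9 µM, even if other replicates fall short; inactive = all replicates below 60% inhibition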;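 note: 0% = neutral control wells and 100% = 4 µM acridine orange control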
Keap1-Nrf2 PPI: inhibitors of human Keap1-Nrf2 protein-protein interaction; Q14145; 0.15% of 340,000 active; Keap1 Kelch-Nrf2 peptide fluorescence polarization, 1536-well; inhibition, % at 9.4 µM; in the data active = inhibition above about 12%; inconclusive = no clear call, values can overlap the other calls; inactive = below about 7.3%;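 note: human Keap1 Kelch domain with fluorescein labeled Nrf2 9mer peptide probe; 0% = neutral control wells and 100% = peptide positive control; higher means more block of Keap1 binding to Nrf2 peptide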
MEX-5 binding: C. elegans MEX-5 TCR-2 RNA binding activity. Q9XUB2. MEX-5/FITC-TCR2 RNA binding, fluorescence polarization; stronger effect = lower value. activity score (negative = inhibition of binding), % at 10 µM. 0.38% of 300,000 active. AID 1832;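 active = inhibition past about -25% in most replicates, and total fluorescence under double the plate's negative control median, limit read from the data; inconclusive = replicates evenly split on the limit, or fluorescence at least double controls; inactive = too little inhibition in most replicates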;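 note: 0% = DMSO and -100% = 5 µM competing unlabeled TCR2 RNA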
Target sequence (Q9XUB2 whole entry, looked up): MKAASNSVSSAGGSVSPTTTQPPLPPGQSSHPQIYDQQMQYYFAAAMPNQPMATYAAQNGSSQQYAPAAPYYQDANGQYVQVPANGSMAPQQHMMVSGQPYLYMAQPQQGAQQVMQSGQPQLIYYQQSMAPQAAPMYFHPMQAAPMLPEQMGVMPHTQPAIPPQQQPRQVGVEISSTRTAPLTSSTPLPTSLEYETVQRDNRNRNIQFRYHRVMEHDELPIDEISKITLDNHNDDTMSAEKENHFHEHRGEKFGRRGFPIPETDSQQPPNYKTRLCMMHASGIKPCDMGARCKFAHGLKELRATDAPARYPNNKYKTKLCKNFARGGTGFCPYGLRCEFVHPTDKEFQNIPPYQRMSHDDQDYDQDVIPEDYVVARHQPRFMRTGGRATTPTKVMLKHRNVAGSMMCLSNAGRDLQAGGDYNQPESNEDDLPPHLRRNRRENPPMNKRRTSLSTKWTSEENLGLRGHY
T cell modulator: T cell immune modulators affecting CD8 T cell-vesicle binding; response (vesicle binding), % at 7 µM; 2C CD8+ T cell-vesicle binding, flow cytometry; stronger effect = lower value; 0.068% of 330,000 active;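 active = response, share of CD8 T cells binding vesicles, and their 90th percentile fluorescence all below set limits, cut at about 80% in these data, passing the limit was not always enough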;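 note: values below 100% mean blocked vesicle binding to the CD8+ T cells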
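System: murine 2C transgenic CD8+ T lymphocytes; also added: QL9-loaded Drosophila micro-vesicles; times: binding 1.5 h at 37 °C; measured by: flow cytometry, PE anti-B7-1 (FL2) versus Alexa647 anti-CD8 (FL8), PFA-fixed; control set: Peptide-free naked vesicles (low) and QL9 vesicles with 0.7% DMSO vehicle (high)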
An asterisk follows results filed as active; i = inactive; ? = inconclusive; / = not tested or not shown. The list is not random: actives were taken first. Their share in the collection is about 1.3%.

SMILES	EBV gp42 block	GRK2 aptamer HTS	LANA DNA inh	Keap1-Nrf2 PPI	MEX-5 binding	T cell modulator
O=C(COC(=O)CNC(=O)c1ccc(Br)cc1)Nc1nnc(-c2ccccc2)o1	/	4	1	3	-6	212
Nc1ccc(-c2c3ccc(=O)cc-3oc3cc(O)ccc23)cc1C(=O)O	/	1	110*	26*	?	329
CC(C)n1ncc2c(C(=O)Nc3ccc(S(N)(=O)=O)cc3)cc(C3CC3)nc21	/	35	-2	0	/	195
CC(=O)C1=C(C)N(CC2CC2)C(=O)N[C@H]1c1cccs1	-22	1	1	2	/	600
CN(C)C(=O)c1cn(N(C)c2ncc(C(F)(F)F)cc2Cl)c(=O)c2ccccc12	-18	0	-1	1	2	212
COCCN1C(=S)N[C@@H](c2cccc(F)c2)C(C(=O)OC)=C1C	/	0	/	/	-1	408
Cc1ccc(OCCNC(=O)CCc2nc3sc4c(c3c(=O)[nH]2)CCCC4)cc1	/	2	0	2	-2	214
COc1ccc(CC(=O)NNC(=O)c2ccncc2)cc1	-9	1	-1	-5	-1	107
CC(=O)Nc1c(NC(C)(C)C)c2ccccc2oc1=O	5	2	-1	4	0	261
CCC(C)(C)NC(=O)COc1ccc(OCc2ccccc2)cc1	7	0	0	0	-1	253
Cc1ccnc(NC(=O)Cn2cc([N+](=O)[O-])cn2)c1	-7	2	3	0	/	i
CCOc1cnc(-c2ccc(OC)cc2)o1	-7	0	1	-5	0	549
N#C/C(=C\C1=C(N2CCOCC2)C(=C\c2ccc(Cl)cc2)/CC1)C(=O)Nc1ccccc1F	124*	0	-1	-7	-3	566
Cc1nnc(NC(=O)CSc2nnc(C)n2Cc2ccccc2)s1	-14	2	1	-4	2	319
CNCc1ccccc1Sc1ccc(O)c(O)c1	-16	4	1	-21	-54*	641
Cc1ccc(CN2CCN(/N=C/c3cc(Br)ccc3F)CC2)cc1	/	0	-1	-5	0	242
O=C(NC1(O)C(=O)c2ccccc2C1=O)c1ccccc1	4	2	3	-12	3	162
CC(=O)c1ccc(N2C(=O)C3C(C2=O)C(C(=O)c2ccc(Cl)cc2)N2CCCC32)cc1 (stereo unspecified)	89*	/	/	/	/	/
NC(=S)N=Nc1ccc(NN=C(N)N)cc1	/	2	-11	-3	-53*	375
Cc1ccc(N2C(=O)C(NC(=O)c3ccccc3F)(C(F)(F)F)C3=C2CC(C)(C)CC3=O)cc1 (stereo unspecified)	-2	75*	2	5	-4	132
Cc1nc(-c2ccc(O)c(O)c2)cs1	-47	3	2	-2	-51*	830
COc1ccc(N(C)S(=O)(=O)c2ccc3c(c2)CCN3C(=O)C2CC2)c(OC)c1	/	1	-2	-6	/	261
CN1/C(=C\P(=O)(N(C)C)N(C)C)C(C)(C)c2ccccc21	0	2	-3	-19	2	179
Cc1nc2sc3c(c2c(=O)[nH]1)CCC3	-8	2	0	2	2	422
CN(C)CCNC(=O)c1ccc(CS(=O)(=O)c2c(Cl)cccc2Cl)o1	-18	0	-1	-3	1	204
SMILES	EBV gp42 block	GRK2 aptamer HTS	LANA DNA inh	Keap1-Nrf2 PPI	MEX-5 binding	T cell modulator
C/C(=N\NC(=O)c1cc(-c2ccccn2)nc2ccccc12)c1cccc([N+](=O)[O-])c1	-14	0	98*	-6	1	i
CCCC1=NN2C(=N)/C(=C\c3ccc(SCc4ccco4)o3)C(=O)N=C2S1	-25	1	7	-8	-16	430
C=CCN1C(=O)C(Cc2ccc(F)cc2)S/C1=N/N=C/c1ccco1 (stereo unspecified)	-3	0	2	3	-1	0.0*
Cc1ccc(S(=O)(=O)N2CCC(=O)N(CCOC(=O)NCc3ccccc3)CC2)cc1	0	0	/	/	/	617
COc1ccc2c(c1)C(c1ccc([N+](=O)[O-])cc1)=NNC(c1ccco1)=N2	-6	0	-2	-3	1	0.0*
CN(C)CCCN(C(=O)c1ccc([N+](=O)[O-])o1)c1nc2cc3c(cc2s1)OCO3	/	55*	-2	-2	-4	15
O=C(Nc1nnc(C2CCCO2)s1)c1ccc(Br)cc1 (stereo unspecified)	10	0	1	-1	/	301
COc1ccc2nc(SCC(=O)Nc3nonc3C)[nH]c2c1	-8	3	1	1	-32*	264
COc1ccc(Oc2ccc(N/C=C/C(=O)C(C)(C)C)cc2)cc1	0	0	0	-2	2	261
COc1cccc(NS(=O)(=O)c2ccc3c(c2)C2C=CCC2C(c2ccc(C(=O)O)cc2)N3)c1 (stereo unspecified)	16	3	104*	7	-66*	421
O=c1cc(-c2ccccc2)nc2c(-c3ccccc3)c(C(F)(F)F)[nH]n12	60*	1	/	/	-2	578
Cc1ccc(NC(=O)COc2ccc(/C=C3/SC(=Nc4ccccc4)N(Cc4cccnc4)C3=O)cc2)cc1	8	0	3	-4	-60*	390
CCOc1ccccc1/C=N/n1nnnc1N	/	5	-2	-2	-2	272
CC(=O)C1=C(c2ccccc2)NC(=O)NC1c1ccc(O)c(O)c1 (stereo unspecified)	0	3	1	-4	-29*	147
CC(C)(C)OC(=O)N[C@@H](Cc1ccccc1)C(=O)N1CCC(C(=O)NCC(=O)O)CC1	/	4	-2	-2	4	737
CCSc1cc(N2CCCC2)nc(-c2ccccc2Cl)n1	60*	1	0	-1	-1	104
CCN(C(=O)Cn1c(=O)oc2ccccc21)c1cccc(C(F)(F)F)c1	-14	0	1	4	3	52*
O=c1[nH]c2ccc(N=Cc3c(O)ccc4cc(Br)ccc34)cc2[nH]1	82*	/	0	-3	-1	/
Cc1c2ccccc2nc2c(F)c(NCCO)c(F)c(F)c12	187*	0	12	-2	-31*	262
Cc1nn2c(NCC(C)C)c3c(nc2c1-c1ccccc1)CCC3	-8	5	-1	1	2	291
COc1ccc(CCNC(=O)CC(C)(C)CC2=NS(=O)(=O)c3ccccc3N2)cc1OC	/	0	2	0	0	266
CCCc1cc(=O)n(-c2nc3ccccc3s2)[nH]1	69*	0	-2	1	/	106
CC(C(=O)c1ccccc1)n1cnc2ccccc2c1=O (stereo unspecified)	0	0	2	3	2	289
CC1(CCl)N([O-])C2=C(CCCC2)[N+]1=O (stereo unspecified)	-30	0	0	-1	-36*	427
